Experiments:
LoVo [1] = experiment: In vitro cytotoxicity against the selected tumor cell line LoVoS arising from human colon adenocarcinoma was determined; type: functional, cell-based
[2] = Potency ratio was determined against LoVoR versus FAA (Flavone acetic acid); less potent; type: functional
Method in brief: (§1)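 Ratio IC50(FAA)/IC50(analogue) from direct 24 h MTT cytotoxicity on the named line (LoVo S, LoVo R, 2008 or C13*), concentrations up to 500 μM. IC50 values and 95% confidence limits by Litchfield–Wilcoxon method; three experiments in triplicate.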

C13 [3] = experiment: cDirect cytotoxicity against the selected tumor cell line c13* was determined especially on ovarian adenocarcinoma derived cells; type: functional, cell-based; details: Homo sapiens
[4] = Potency ratio was determined against LoVoS versus FAA (Flavone acetic acid); type: functional; method in brief: as §1
[5] = Potency ratio was determined against C13 cell line versus FAA (Flavone acetic acid); less potent; type: functional; method in brief: as §1
[6] = Potency ratio was determined against 2008 cell line versus FAA (Flavone acetic acid); less potent; type: functional; method in brief: as §1
2008 [7] = experiment: Direct cytotoxicity against the selected tumor cell line 2008 was determined especially on ovarian adenocarcinoma derived cells; type: functional, cell-based; details: Homo sapiens
[8] = Potency ratio was determined against macrophages; type: functional
Method in brief: (§2)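 Ratio of reference IC50 (FAA or DMXAA) to analogue IC50 in the effector-cell coculture assay: mouse peritoneal macrophages or adherent human PBMC pretreated 24 h with drug, then C13* target cells added for 24 h, lysis by MTT. IC50 and ratios by Litchfield–Wilcoxon; three experiments in triplicate.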

Mus musculus [9] = organism: Mus musculus; experiment: Indirect antitumor effect was measured as cytotoxicity with murine macrophages pretreated with compounds; type: functional
Method in brief: (§3)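 Resident mouse peritoneal macrophages (heparinised PBS lavage, 2 h adherence) plated at 1 × 10^4 cells/well with a range of drug concentrations, triplicate wells, 24 h. Medium removed, C13* cells (2 × 10^3/well) added, cocultured 24 h. Lysis by MTT; specific cytotoxicity = [OD(macrophages+C13*) − OD(macrophages)]/OD(C13*). Three experiments; IC50 by Litchfield–Wilcoxon.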

[10] = Indirect antitumor effect was measured as cytotoxicity with human monocytes pretreated with compounds; type: functional
Method in brief: (§4)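 Adherent human PBMC (Ficoll isolation, 2 h adherence, washed) pretreated 24 h with 25, 50, 100 μM in RPMI 1640/5% FCS, triplicate wells. Medium removed, C13* cells (2 × 10^3/well) cocultured 24 h, read by MTT. Three experiments; IC50 by Litchfield–Wilcoxon.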

LoVo [11] = experiment: In vitro cytotoxicity against the selected tumor cell line LoVoR arising from human colon adenocarcinoma was determined; type: functional, cell-based
[12] = Potency ratio was determined against human monocytes versus DMXAA (Dimethylxanthenone-4-acetic acid); type: functional; method in brief: as §2
[13] = Potency ratio was determined against murine macrophages versus FAA (Flavone acetic acid); type: functional; method in brief: as §2
C13 [14] = experiment: Direct cytotoxicity against the selected tumor cell line c13* was determined especially on ovarian adenocarcinoma derived cells; not detected; type: functional, cell-based, Homo sapiens
2008 [15] = experiment: Direct cytotoxicity against the selected tumor cell line 2008 was determined especially on ovarian adenocarcinoma derived cells; not detected; type: functional, cell-based, Homo sapiens
[16] = Indirect antitumor effect was measured as cytotoxicity against human monocytes; not detected; type: functional; method in brief: as §4
[17] = Potency ratio was determined against LoVoR versus FAA (Flavone acetic acid); type: functional; method in brief: as §1
Mus musculus [18] = organism: Mus musculus; experiment: Indirect antitumor effect was measured as cytotoxicity against murine macrophages; not detected; type: functional; method in brief: as §3
[19] = Potency ratio was determined against human monocytes versus DMXAA (Dimethylxanthenone-4-acetic acid); less potent; type: functional; method in brief: as §2
LoVo [20] = experiment: In vitro cytotoxicity against the selected tumor cell line LoVoR arising from human colon adenocarcinoma was determined; not detected; type: functional, cell-based
LoVo [21] = experiment: In vitro cytotoxicity against the selected tumor cell line LoVoS arising from human colon adenocarcinoma was determined; not detected; type: functional, cell-based
[22] = Potency ratio was determined against human monocytes versus DMXAA (Dimethylxanthenone-4-acetic acid); more potent; type: functional; method in brief: as §2
[23] = cPotency ratio was determined against macrophages; more potent; type: functional; method in brief: as §2
C13 [24] = experiment: Direct cytotoxicity against the selected tumor cell line c13* was determined especially on ovarian adenocarcinoma derived cells; type: functional, cell-based; details: Homo sapiens
[25] = Potency ratio was determined against C13 cell line versus FAA (Flavone acetic acid); type: functional; method in brief: as §1
[26] = Potency ratio was determined against 2008 cell line versus FAA (Flavone acetic acid); type: functional; method in brief: as §1
[27] = Potency ratio was determined against macrophages; more potent; type: functional; method in brief: as §2
LoVo [28] = experiment: In vitro cytotoxicity against the selected tumor cell line LoVoR arising from human colon adenocarcinoma was determined

## COc1ccc(-c2oc3c(CC(=O)O)cccc3c(=O)c2OC)cc1
LoVo [1]
  IC50: 601 µM
[2]
  Potency ratio: 0.7
C13 [3]
  IC50: 548 µM
[4]
  Potency ratio: 0.9
[5]
  Potency ratio: 0.4
[6]
  Potency ratio: 0.7
2008 [7]
  IC50: 625 µM
[8]
  Potency ratio: 1.3
Mus musculus [9]
  IC50: 238 µM
[10]
  IC50: 181 µM
LoVo [11]
  IC50: 556 µM
[12]
  Potency ratio: 0.7
[13]
  Potency ratio: 1.2

## COc1cccc(-c2oc3c(CC(=O)O)cccc3c(=O)c2OC)c1
LoVo [1]
  IC50: 829 µM
[2]
  Potency ratio: 0.7
C13 [14]
  IC50: not detected
[4]
  Potency ratio: 0.7
2008 [15]
  IC50: not detected
[16]
  IC50: not detected
Mus musculus [9]
  IC50: 182 µM
LoVo [11]
  IC50: 514 µM
[13]
  Potency ratio: 1.6

## CC(C)Oc1c(-c2ccccc2)oc2c(CC(=O)O)cccc2c1=O
LoVo [1]
  IC50: 815 µM
C13 [14]
  IC50: not detected
[4]
  Potency ratio: 0.7
2008 [15]
  IC50: not detected
[16]
  IC50: not detected
Mus musculus [9]
  IC50: 225 µM
LoVo [11]
  IC50: 407 µM
[13]
  Potency ratio: 1.3
[17]
  Potency ratio: 0.9

## COc1c(-c2cccs2)oc2c(CC(=O)O)cccc2c1=O
Mus musculus [18]
  IC50: not detected
C13 [14]
  IC50: not detected
[19]
  Potency ratio: 0.6
2008 [15]
  IC50: not detected
LoVo [20]
  IC50: not detected
LoVo [21]
  IC50: not detected
[10]
  IC50: 213 µM

## COc1c(-c2cccc(C(F)(F)F)c2)oc2c(CC(=O)O)cccc2c1=O
Mus musculus [18]
  IC50: not detected
C13 [14]
  IC50: not detected
2008 [15]
  IC50: not detected
LoVo [21]
  IC50: not detected
[22]
  Potency ratio: 7.3
[10]
  IC50: 18.3 µM
LoVo [11]
  IC50: 532 µM
[17]
  Potency ratio: 0.7

## COc1c(-c2ccc(Cl)cc2)oc2c(CC(=O)O)cccc2c1=O
[23]
  Potency ratio: 2.8
C13 [24]
  IC50: 350 µM
2008 [15]
  IC50: not detected
[5]
  Potency ratio: 0.7
LoVo [20]
  IC50: not detected
LoVo [21]
  IC50: not detected
Mus musculus [9]
  IC50: 293 µM
[10]
  IC50: 105 µM
[12]
  Potency ratio: 1.3
[13]
  Potency ratio: 0.9

## O=C(O)Cc1cccc2c(=O)cc(-c3ccccc3)oc12 [MITOFLAXONE]
[25]
  Potency ratio: 1
LoVo [1]
  IC50: 564 µM
[4]
  Potency ratio: 1
C13 [24]
  IC50: 233 µM
[16]
  IC50: not detected
2008 [7]
  IC50: 421 µM
Mus musculus [9]
  IC50: 285 µM
[26]
  Potency ratio: 1
LoVo [11]
  IC50: 378 µM
[13]
  Potency ratio: 1
[17]
  Potency ratio: 0.6

## COc1c(-c2cccc(C)c2)oc2c(CC(=O)O)cccc2c1=O
LoVo [1]
  IC50: 697 µM
[2]
  Potency ratio: 0.6
[27]
  Potency ratio: 2.1
C13 [14]
  IC50: not detected
[4]
  Potency ratio: 0.8
2008 [15]
  IC50: not detected
Mus musculus [9]
  IC50: 234 µM
[10]
  IC50: 113 µM
LoVo [11]
  IC50: 648 µM
[12]
  Potency ratio: 1.2
[13]
  Potency ratio: 1.2

## COc1c(-c2ccc(C)cc2)oc2c(CC(=O)O)cccc2c1=O
LoVo [1]
  IC50: 632 µM
[4]
  Potency ratio: 0.9
C13 [24]
  IC50: 806 µM
2008 [15]
  IC50: not detected
[5]
  Potency ratio: 0.3
[16]
  IC50: not detected
Mus musculus [9]
  IC50: 164 µM
LoVo [11]
  IC50: 570 µM
[13]
  Potency ratio: 1.7
[17]
  Potency ratio: 0.7

## COc1c(-c2cccc(Cl)c2)oc2c(CC(=O)O)cccc2c1=O
LoVo [1]
  IC50: 534 µM
[27]
  Potency ratio: 6.5
C13 [14]
  IC50: not detected
[4]
  Potency ratio: 1
2008 [15]
  IC50: not detected
LoVo [20]
  IC50: not detected
[22]
  Potency ratio: 3.7
Mus musculus [9]
  IC50: 239 µM
[10]
  IC50: 36.8 µM
[13]
  Potency ratio: 1.2

## COc1ccccc1-c1oc2c(CC(=O)O)cccc2c(=O)c1OC
LoVo [1]
  IC50: 980 µM
Mus musculus [18]
  IC50: not detected
[2]
  Potency ratio: 0.5
C13 [14]
  IC50: not detected
[4]
  Potency ratio: 0.6
2008 [15]
  IC50: not detected
LoVo [28]
  IC50: 794 µM
[10]
  IC50: 193 µM
[12]
  Potency ratio: 0.7

## COc1c(-c2ccc(F)cc2)oc2c(CC(=O)O)cccc2c1=O
Mus musculus [18]
  IC50: not detected
C13 [14]
  IC50: not detected
[19]
  Potency ratio: 0.3
2008 [15]
  IC50: not detected
LoVo [20]
  IC50: not detected
LoVo [21]
  IC50: not detected
[10]
  IC50: 436 µM

## COc1c(-c2ccccc2)oc2c(CC(=O)O)cccc2c1=O
LoVo [1]
  IC50: 719 µM
[2]
  Potency ratio: 0.6
[4]
  Potency ratio: 0.8
C13 [24]
  IC50: 757 µM
2008 [15]
  IC50: not detected
[5]
  Potency ratio: 0.3
LoVo [11]
  IC50: 627 µM

## CCOc1c(-c2ccccc2)oc2c(CC(=O)O)cccc2c1=O
LoVo [1]
  IC50: 611 µM
C13 [14]
  IC50: not detected
[4]
  Potency ratio: 0.9
2008 [15]
  IC50: not detected
LoVo [20]
  IC50: not detected
[16]
  IC50: not detected
Mus musculus [9]
  IC50: 431 µM
[13]
  Potency ratio: 0.7

## COc1c(-c2ccccc2C)oc2c(CC(=O)O)cccc2c1=O
[27]
  Potency ratio: 1.9
C13 [24]
  IC50: 524 µM
2008 [15]
  IC50: not detected
[5]
  Potency ratio: 0.4
LoVo [21]
  IC50: not detected
Mus musculus [9]
  IC50: 248 µM
[10]
  IC50: 127 µM
[12]
  Potency ratio: 1
[13]
  Potency ratio: 1.1

## COc1c(-c2ccccc2Cl)oc2c(CC(=O)O)cccc2c1=O
LoVo [1]
  IC50: 605 µM
[2]
  Potency ratio: 0.5
C13 [14]
  IC50: not detected
[4]
  Potency ratio: 0.9
2008 [15]
  IC50: not detected
[16]
  IC50: not detected
Mus musculus [9]
  IC50: 284 µM
LoVo [11]
  IC50: 780 µM
[13]
  Potency ratio: 1

Reference: ChEMBL document CHEMBL1145051, “Synthesis and biological evaluation of 3-alkoxy analogues of flavone-8-acetic acid” (J Med Chem, 2003)
